Measured values published in PubChem BioAssay.
Calls of active or inactive are those of the source.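 How the source made its calls, unless noted: active means GFP response above 150% of the DMSO level; inconclusive means fewer than 70 events counted for a yeast strain; inactive means the rest.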

What was measured:
[1] = hit retest on RPL19A-GFP reporter strain – cell-based, S. cerevisiae, flow cytometry, cherry picks, mother/daughter gates, confirmation (AID 2270;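 active means GFP response below 50% of the DMSO control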); conditions: 3 h, at 10 µM, stronger effect = lower value, 100 = same GFP as DMSO wells
[2] = yeast TOR pathway reporter LAP4-GFP change – cell-based, cherry picks, flow cytometry, mother/daughter gates, confirmation (AID 2271;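 active means GFP response above 150% of the DMSO control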;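 further: ratio of sample to DMSO plate mean so 100% equals DMSO level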); conditions: S. cerevisiae LAP4-GFP strain, 3 h, at 10 µM, stronger effect = higher value, 100 means same as DMSO control
Procedure, shortened: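 System – GFP-fusion yeast strain · Amount – 0.2 OD600 cells · Buffer or medium – SC growth medium · Dosing – single test-compound dose, 10 µM final · Schedule – 3 h treatment at 30 °C with rotation · Detection – GFP by flow cytometry · Read-out – per-gate (all, mother, daughter) GFP response vs DMSO · Benchmarks – positive rapamycin (400 ng/mL), negative DMSO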

[3] = TOR pathway reporter MEP2-GFP, retest of hits – S. cerevisiae, flow cytometry GFP, cherry picks, confirmation (AID 2272;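 active means GFP response above 150% of the DMSO control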;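 further: ratio of well signal to plate DMSO mean so 100% equals DMSO level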); conditions: S. cerevisiae MEP2-GFP strain, 3 h, at 10 µM, stronger effect = higher value
[4] = yeast AGP1-GFP fluorescence change, single-dose – cell-based, flow cytometry, S. cerevisiae, cherry picks, confirmation (AID 2273);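 further: median GFP channel fluorescence over the whole cell population gate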; conditions: S. cerevisiae AGP1-GFP strain, 3 h, at 10 µM
[5] = TOR pathway CIT2 reporter hit retest – S. cerevisiae, GFP fusion, cherry picks, mother/daughter gates, confirmation (AID 2274); conditions: S. cerevisiae CIT2-GFP strain, flow cytometry, 3 h, at 10 µM, stronger effect = higher value
[6] = measured here: daughter cell gate
[7] = measured here: mother cell gate
[8] = measured here: daughter cell gate response
[9] = measured here: mother cell gate response

SMILES | GFP response vs DMSO [1] | GFP response vs DMSO [1, 6] [%] | GFP response vs DMSO [1, 7] [%] | GFP response relative to DMSO [2] | GFP response relative to DMSO [2, 8] [%] | GFP response relative to DMSO [2, 9] [%] | GFP response vs DMSO [3] | GFP response, % of DMSO [4] | GFP response, % of DMSO [5] | GFP response, % of DMSO [5, 6] [%] | GFP response, % of DMSO [5, 7] [%]
C/C(=N\NC(=O)Cc1ccc([N+](=O)[O-])cc1)c1cccnc1 | 97.8% (inactive) | 99.3 | 97.7 | 98.2% (inactive) | 97.5 | 97.3 | 96.8% (inactive) | 98.4% (inactive) | 102% (inactive) | 103 | 102
COc1ccc(-c2cc(C(F)(F)F)nc(S(C)(=O)=O)n2)cc1 | 102% (inactive) | 104 | 96.1 | 136% (inactive) | 134 | 133 | 130% (inactive) | 116% (inactive) | 95.2% (inactive) | 98.1 | 86.9
Cc1ccc(C(=O)Oc2oc(-c3ccccc3)nc2C=Nc2ccc(N(C)C)cc2)cc1 | 98.2% (inactive) | 99.4 | 98.8 | 94.9% (inactive) | 98.2 | 93 | 105% (inactive) | 101% (inactive) | 113% (inactive) | 114 | 114
Cc1nn(C)c(C)c1N1C(=O)c2cccc3c(Br)ccc(c23)C1=O | 103% (inactive) | 102 | 103 | 136% (inactive) | 137 | 134 | 207% (active) | 112% (inactive) | 148% (inactive) | 152 | 141
COc1ccc(/C=N/c2c(-c3ccco3)nc3ccccn23)cc1OC | 97.8% (inactive) | 98.5 | 98.6 | 95.3% (inactive) | 96.5 | 93.6 | 102% (inactive) | 98.9% (inactive) | 101% (inactive) | 100 | 100
CCC(C(=O)O)n1nc(-c2ccccc2)c2cc(Cl)ccc21 (configuration not stated) | 98.7% (inactive) | 98.4 | 98.2 | 98.9% (inactive) | 96 | 99.5 | 99.3% (inactive) | 102% (inactive) | 101% (inactive) | 99.3 | 102
CCc1ccc2c(c1)C1(NN=C(c3cccc4ccccc34)S1)C(=O)N2 (configuration not stated) | 96% (inactive) | 96.7 | 93.1 | 111% (inactive) | 105 | 114 | 97.2% (inactive) | 102% (inactive) | 93.1% (inactive) | 99.3 | 88.2
COc1ccc(N2CCN(c3nc4c(C)cccn4c(=O)c3/C=C(\C#N)C(N)=O)CC2)cc1 | 97.8% (inactive) | 97.3 | 97.5 | 101% (inactive) | 101 | 101 | 103% (inactive) | 106% (inactive) | 103% (inactive) | 105 | 102
Cc1ccc(C(=O)O/N=C(\N)Cc2cccs2)c(Cl)c1 | 104% (inactive) | 102 | 99.3 | 125% (inactive) | 114 | 123 | 105% (inactive) | 70.7% (inactive) | 129% (inactive) | 117 | 129
O=C(Nc1nc(-c2ccccn2)cs1)c1cc2ccccc2o1 | 97.4% (inactive) | 96.7 | 83.7 | 285% (active) | 163 | 215 | 129% (inactive) | 120% (inactive) | 124% (inactive) | 104 | 91
CCOC(=O)c1sc(NC(=O)c2ccc3ncsc3c2)nc1C | 98% (inactive) | 95 | 94.8 | 95.3% (inactive) | 96 | 93.4 | 110% (inactive) | 96.4% (inactive) | 98.6% (inactive) | 95.8 | 93.8
COc1cccc(N=Nc2ccc3cccnc3c2O)c1 | 99.8% (inactive) | 97.6 | 101 | 147% (inactive) | 140 | 146 | 120% (inactive) | 93.2% (inactive) | 98.8% (inactive) | 103 | 96.8
COc1ccc(C(=O)NNC(=S)NC(=O)/C=C/c2cccs2)cc1 | 106% (inactive) | 109 | 104 | 201% (active) | 173 | 198 | 120% (inactive) | 121% (inactive) | 108% (inactive) | 112 | 100
CCc1ccc(-c2csc(NC(=O)COC(=O)CCc3nc4ccccc4s3)n2)cc1 | 105% (inactive) | 102 | 106 | 98.2% (inactive) | 97.5 | 98.4 | 103% (inactive) | 103% (inactive) | 106% (inactive) | 101 | 105
CCCCn1c(=O)c(C(=O)OCC)c(O)c2ccccc21 | 106% (inactive) | 101 | 108 | 105% (inactive) | 102 | 108 | 99% (inactive) | 97.5% (inactive) | 94.4% (inactive) | 90.2 | 94.4
CC1=CC(=O)C(C(C)C)=C/C1=N/OS(=O)(=O)c1ccccc1 | 78.6% (inactive) | 51.6 | 71.3 | 271% (active) | 175 | 270 | 127% (inactive) | 118% (inactive) | 99.7% (inactive) | 111 | 83.8
Cc1nn(C)cc1C(C)NC(=O)c1cc(COc2ccc(F)c(F)c2)on1 (configuration not stated) | 101% (inactive) | 100 | 102 | 93.8% (inactive) | 94.1 | 96.2 | 100% (inactive) | 93.7% (inactive) | 97.8% (inactive) | 98.1 | 97.7
COc1ccc(CNC(=O)c2c(O)c3ccccc3n(C)c2=O)cc1OC | 96.9% (inactive) | 97.8 | 96.7 | 90.6% (inactive) | 92.9 | 91.3 | 110% (inactive) | 99.1% (inactive) | 103% (inactive) | 105 | 103
Cc1cccc(CS(=O)(=O)c2ncc(Cl)c(C(=O)NCc3ccc4c(c3)OCO4)n2)c1 | 99.7% (inactive) | 99 | 102 | 90.2% (inactive) | 91 | 91.1 | 102% (inactive) | 98.7% (inactive) | 107% (inactive) | 105 | 108
O=C(Nc1nc(-c2ccccc2)cs1)c1ccc(Br)o1 | 102% (inactive) | 101 | 101 | 106% (inactive) | 101 | 108 | 99% (inactive) | 94.9% (inactive) | 108% (inactive) | 105 | 107
CCN(CC)C(=O)Cn1c(C)c(/C=C/c2cc[n+](C)cc2)c2ccccc21 | 107% (inactive) | 106 | 106 | 108% (inactive) | 110 | 107 | 126% (inactive) | 98.6% (inactive) | 109% (inactive) | 110 | 105
Cc1onc(-c2c(Cl)cccc2Cl)c1NC(=O)NNc1c(Cl)cncc1Cl | 99.8% (inactive) | 99.4 | 99.2 | 103% (inactive) | 102 | 100 | 100% (inactive) | 97.2% (inactive) | 99.7% (inactive) | 101 | 97.3
O=C(/C(=C/O)N=Nc1ccc(Cl)cc1)c1ccncc1 | 101% (inactive) | 99.3 | 98.8 | 111% (inactive) | 101 | 115 | 132% (inactive) | 101% (inactive) | 90.3% (inactive) | 88.7 | 88.2
Cc1cccc(Sc2ccc([N+](=O)[O-])cc2[N+](=O)[O-])n1 | 102% (inactive) | 100 | 102 | 97.4% (inactive) | 100 | 98.3 | 104% (inactive) | 101% (inactive) | 100% (inactive) | 101 | 99.8
COc1cccc2c1Oc1ncccc1N(C(=O)CCC(=O)NCc1ccccc1F)C2 | 100% (inactive) | 101 | 101 | 142% (inactive) | 147 | 139 | 135% (inactive) | 105% (inactive) | 148% (inactive) | 150 | 147
CCC(C)(C)n1nnnc1C(c1ccc(O)c(OC)c1)N1CCc2ccccc2C1 (configuration not stated) | 100% (inactive) | 99.6 | 97.6 | 117% (inactive) | 99.3 | 117 | 99.5% (inactive) | 117% (inactive) | 108% (inactive) | 108 | 105
Cc1c(O)ccc(/C=N/Nc2nc(-c3cccnc3)nc3ccccc23)c1O | 97.4% (inactive) | 95.9 | 98.5 | 97.4% (inactive) | 92.5 | 103 | 102% (inactive) | 93.9% (inactive) | 99.1% (inactive) | 96.5 | 98.7
